This test deals with Cannabinoid receptor 1 (Rattus norvegicus, UniProt P20272). Description: In vitro binding affinity against rat cannabinoid receptor 1 using 0.5 nM [3H]CP-55940. Summed up:
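Competition binding on membranes from frozen Sprague-Dawley rat cerebellum (0.6 mg tissue per tube) in pH 7.4 buffer: 50 mM Tris-HCl, 3 mM MgCl2, 1 mM EDTA, 0.5% fat-free BSA. Incubated 1 h at 30 °C with serial ligand dilutions. Nonspecific binding determined with excess unlabelled CP-55940. GF/C filtration, scintillation counting, quadruplicate. Ki from IC50 via Cheng-Prusoff, Kd 0.5 nM.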

The record followed here is ChEMBL document CHEMBL1141077, “Synthesis and structure-activity relationship of a novel series of aminoalkylindoles with potential for imaging the neuronal cannabinoid receptor by positron emission tomography” (J Med Chem, 2005).

Chain of Cannabinoid receptor 1 (P20272 whole entry): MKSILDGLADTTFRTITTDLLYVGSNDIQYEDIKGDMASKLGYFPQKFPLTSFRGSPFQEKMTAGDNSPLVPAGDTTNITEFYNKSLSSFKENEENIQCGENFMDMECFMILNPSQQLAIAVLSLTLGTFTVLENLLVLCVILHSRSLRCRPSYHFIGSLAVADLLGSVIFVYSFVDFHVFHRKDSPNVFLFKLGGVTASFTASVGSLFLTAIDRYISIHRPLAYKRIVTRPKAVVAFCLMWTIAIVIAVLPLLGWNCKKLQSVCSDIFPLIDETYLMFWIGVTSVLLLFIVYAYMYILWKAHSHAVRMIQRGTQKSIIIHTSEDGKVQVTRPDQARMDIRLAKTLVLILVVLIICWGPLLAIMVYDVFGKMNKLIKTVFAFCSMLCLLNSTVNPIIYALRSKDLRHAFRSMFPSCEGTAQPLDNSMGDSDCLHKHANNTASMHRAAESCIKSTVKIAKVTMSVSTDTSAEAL

With `CN1CCCCC1Cn1cc(C(=O)c2ccc(F)c3ccccc23)c2ccccc21` (stereo not given), the Ki is 0.7 nM.

Turning to `CN1CCCCC1Cn1nc(C(=O)c2cccc3ccccc23)c2ccccc21` (stereo not given), the Ki came to 1.4 nM.

In turn, `CN1CCCCC1Cn1cc(C(=O)c2cccc3cc(O)ccc23)c2ccccc21` (stereo not given) came in with a Ki of 4 nM.

For `CN1CCCCC1Cn1cc(C(=O)c2ccc(C#N)c3ccccc23)c2ccccc21` (stereo not given), the affinity, expressed as Ki, was 1.1 nM.

`CN1CCCCC1Cn1cc(C(=O)c2ccc(Br)c3ccccc23)c2ccccc21` (stereo not given) showed a Ki of 1.7 nM.

As for `COc1ccc(C(=O)c2cn(CC3CCCCN3C)c3ccccc23)c2ccccc12` (stereo not given), the Ki stood at 2.3 nM.

In the case of `CN1CCCCC1Cn1cc(C(=O)c2ccc([N+](=O)[O-])c3ccccc23)c2ccccc21` (stereo not given), affinity was put at a Ki of 12.4 nM.

Consider `CN1CCCCC1Cn1cc(C(=O)Nc2cccc3ccccc23)c2ccccc21` (stereo not given), for which the affinity corresponds to a Ki of 100 nM.

On to `CN1CCCCC1Cn1cc(C(=O)N2CCCC3CCCCC32)c2ccccc21` (stereo not given), for which the Ki was determined as 12 nM.

Regarding `CN1CCCCC1Cn1cc(C(=O)c2ccc(CCO)c3ccccc23)c2ccccc21` (stereo not given), affinity was put at a Ki of 1.3 nM.

`CN1CCCCC1Cn1cc(C(=O)c2ccccc2I)c2ccccc21` (stereo not given) gave a Ki of 1.2 nM.

With `Cc1ccc(C(=O)c2cn(CC3CCCCN3C)c3ccccc23)c2ccccc12` (stereo not given), the Ki was 1.1 nM.

On to `CN1CCCCC1Cn1cc(C(=O)c2ccc(O)c3ccccc23)c2ccccc21` (stereo not given), for which the Ki turned out to be 2.2 nM.

`Cc1ccc2ccccc2c1C(=O)c1cn(CC2CCCCN2C)c2ccccc12` (stereo not given): affinity was put at a Ki of 7.8 nM.

The molecule `CN1CCCCC1Cn1cc(C(=O)c2cccc3ccccc23)c2ccccc21` (stereo not given) came in with a Ki of 0.9 nM.
